Data published in ChEMBL document CHEMBL1667802, “1H-imidazo[4,5-c]pyridine-4-carbonitrile as cathepsin S inhibitors: separation of desired cellular activity from undesired tissue accumulation through optimization of basic nitrogen pka” (Bioorg Med Chem Lett, 2011).

Assays:
[1] = target: T1, Cathepsin S (Homo sapiens, UniProt P25774); experiment: Inhibition of human cathepsin S
[2] = target: T1, Cathepsin S; experiment: Inhibition of cathepsin S in human JY cells assessed as accumulation of lip10 by Western blot analysis; type: cell-based
[3] = target: Cathepsin B (Homo sapiens, UniProt P07858); experiment: Inhibition of human cathepsin B
[4] = target: Procathepsin L (Homo sapiens, UniProt P07711); experiment: Inhibition of human cathepsin L
Procathepsin L, sequence (P07711 whole entry): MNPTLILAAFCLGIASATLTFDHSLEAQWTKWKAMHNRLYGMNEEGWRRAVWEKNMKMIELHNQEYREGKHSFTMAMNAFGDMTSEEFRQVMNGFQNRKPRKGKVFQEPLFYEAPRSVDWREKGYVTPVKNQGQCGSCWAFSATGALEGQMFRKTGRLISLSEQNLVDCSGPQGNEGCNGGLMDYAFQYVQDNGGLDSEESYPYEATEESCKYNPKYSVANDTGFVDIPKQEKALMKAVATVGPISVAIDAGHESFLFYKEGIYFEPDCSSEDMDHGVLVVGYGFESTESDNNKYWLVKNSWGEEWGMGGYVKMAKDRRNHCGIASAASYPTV

[5] = target: T2, Cathepsin L2 (Homo sapiens, UniProt O60911); experiment: Inhibition of human cathepsin V
T2 sequence (O60911 whole entry): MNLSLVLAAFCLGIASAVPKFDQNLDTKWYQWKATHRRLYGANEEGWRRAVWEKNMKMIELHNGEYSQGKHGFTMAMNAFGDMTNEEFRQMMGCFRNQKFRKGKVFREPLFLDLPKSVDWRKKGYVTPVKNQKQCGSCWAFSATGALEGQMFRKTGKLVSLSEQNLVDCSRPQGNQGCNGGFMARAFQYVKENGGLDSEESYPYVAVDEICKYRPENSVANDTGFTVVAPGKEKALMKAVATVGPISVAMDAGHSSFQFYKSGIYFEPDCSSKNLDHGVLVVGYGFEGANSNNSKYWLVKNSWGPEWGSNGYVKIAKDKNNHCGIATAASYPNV

[6] = test system: Spleen; experiment: Drug level in C57BI/6 mouse spleen at 30 mg/kg, po; type: ADME, organism-based; design: dose 30 mg/kg, route oral; settings: in vivo, read-out: Drug uptake
[7] = test system: Plasma; experiment: Drug level in C57BI/6 mouse plasma at 30 mg/kg, po; type: ADME, organism-based; design: dose 30 mg/kg, route oral; settings: in vivo
[8] = Ratio of drug level in spleen to plasma in C57BI/6 mouse at 30 mg/kg, po; type: ADME, organism-based; design: dose 30 mg/kg, route oral
In short: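 HCl salt given by oral gavage at 30 mg/kg in 0.5% gelatin, 5% mannitol in water to C57Bl/6 mice of 18–25 g. Blood and spleen collected 2 h after dosing and total compound level measured in each. Ratio taken as total spleen over total plasma concentration.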

[9] = target: T3, Cathepsin K (Homo sapiens, UniProt P43235); experiment: Inhibition of human cathepsin K
T3 sequence (P43235 whole entry): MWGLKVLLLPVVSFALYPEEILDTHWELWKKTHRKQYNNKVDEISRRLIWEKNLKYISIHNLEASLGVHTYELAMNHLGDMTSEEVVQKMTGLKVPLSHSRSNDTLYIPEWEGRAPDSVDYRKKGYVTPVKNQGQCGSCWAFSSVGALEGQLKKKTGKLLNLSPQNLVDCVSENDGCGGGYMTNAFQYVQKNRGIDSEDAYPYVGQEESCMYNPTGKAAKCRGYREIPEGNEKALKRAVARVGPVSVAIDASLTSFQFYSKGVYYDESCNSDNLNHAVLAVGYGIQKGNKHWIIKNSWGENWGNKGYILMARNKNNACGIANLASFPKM

[10] = Dissociation constant, pKa of the compound; type: physicochemical
[11] = Clearance in Sprague-Dawley rat at 2 mg/kg, iv or 10 mg/kg, po; type: ADME, organism-based; settings: in vivo
In short: (§1)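 Pharmacokinetics in male C57 mice, Sprague Dawley rats and Cynomolgus monkeys. Dosing was 2 mg/kg iv and 10 mg/kg po, with oral vehicle gelatin/mannitol. Parameters reported are clearance, Vss, Cmax and oral bioavailability (F %).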

[12] = Volume of distribution at steady state in C57 mouse at 2 mg/kg, iv or 10 mg/kg, po; type: ADME, organism-based; settings: in vivo, read-out: Vdss; in short: as §1
[13] = Oral bioavailability in Sprague-Dawley rat at 2 mg/kg, iv or 10 mg/kg, po; type: ADME, organism-based; settings: in vivo; in short: as §1
[14] = Cmax in C57 mouse at 2 mg/kg, iv or 10 mg/kg, po; type: ADME, organism-based; settings: in vivo; in short: as §1
[15] = Oral bioavailability in C57 mouse at 2 mg/kg, iv or 10 mg/kg, po; type: ADME, organism-based; settings: in vivo; in short: as §1
[16] = Volume of distribution at steady state in Sprague-Dawley rat at 2 mg/kg, iv or 10 mg/kg, po; type: ADME, organism-based; settings: in vivo, read-out: Vdss; in short: as §1
[17] = Cmax in Sprague-Dawley rat at 2 mg/kg, iv or 10 mg/kg, po; type: ADME, organism-based; settings: in vivo; in short: as §1
[18] = Clearance in C57 mouse at 2 mg/kg, iv or 10 mg/kg, po; type: ADME, organism-based; settings: in vivo; in short: as §1
[19] = Ratio of drug level in spleen to plasma in C57BI/6 mouse at 30 mg/kg, po after 4 hrs; type: ADME, organism-based; design: dose 30 mg/kg, route oral
In short: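 Male or female unspecified 18–25 g C57Bl/6 mice received the HCl salt at 30 mg/kg by oral gavage in 0.5% gelatin, 5% mannitol in water. Blood and spleen were collected after dosing and total compound levels measured. The spleen/plasma ratio was taken from total spleen and total plasma concentrations (nM).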

[20] = Drug level in C57BI/6 mouse spleen at 30 mg/kg, po after 4 hrs; type: ADME, organism-based; design: dose 30 mg/kg, route oral; settings: read-out: Drug uptake
[21] = Drug level in C57BI/6 mouse plasma at 30 mg/kg, po after 4 hrs; type: ADME, organism-based; design: dose 30 mg/kg, route oral
[22] = target: Cathepsin S (Mus musculus, UniProt O70370); experiment: Inhibition of mouse cathepsin S
Cathepsin S (Mus musculus, UniProt O70370), sequence (O70370 whole entry): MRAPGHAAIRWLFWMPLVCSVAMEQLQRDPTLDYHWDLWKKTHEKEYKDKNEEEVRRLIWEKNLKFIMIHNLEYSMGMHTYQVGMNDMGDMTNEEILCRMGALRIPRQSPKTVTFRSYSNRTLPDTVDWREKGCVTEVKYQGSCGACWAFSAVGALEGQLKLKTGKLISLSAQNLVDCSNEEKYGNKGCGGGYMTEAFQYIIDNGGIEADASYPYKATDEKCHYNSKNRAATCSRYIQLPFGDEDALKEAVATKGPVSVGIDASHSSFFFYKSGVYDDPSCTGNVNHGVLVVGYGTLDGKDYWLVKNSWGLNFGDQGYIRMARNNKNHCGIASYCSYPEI

[23] = Clearance in cynomolgus monkey at 2 mg/kg, iv or 10 mg/kg, po; type: ADME, organism-based, Macaca fascicularis; settings: in vivo; in short: as §1
[24] = Cmax in cynomolgus monkey at 2 mg/kg, iv or 10 mg/kg, po; type: ADME, organism-based, Macaca fascicularis; settings: in vivo; in short: as §1
[25] = Volume of distribution at steady state in cynomolgus monkey at 2 mg/kg, iv or 10 mg/kg, po; type: ADME, organism-based, Macaca fascicularis; settings: in vivo, read-out: Vdss; in short: as §1
[26] = Oral bioavailability in cynomolgus monkey at 2 mg/kg, iv or 10 mg/kg, po; type: ADME, organism-based, Macaca fascicularis; settings: in vivo; in short: as §1
[27] = test system: Liver microsomes; experiment: Stability in Sprague-Dawley rat liver microsome; type: ADME
[28] = Stability in C57 mouse liver microsome; type: ADME; settings: microsomes
[29] = test system: Liver microsomes; experiment: Stability in human liver microsome; type: ADME

T1 sequence (P25774 whole entry): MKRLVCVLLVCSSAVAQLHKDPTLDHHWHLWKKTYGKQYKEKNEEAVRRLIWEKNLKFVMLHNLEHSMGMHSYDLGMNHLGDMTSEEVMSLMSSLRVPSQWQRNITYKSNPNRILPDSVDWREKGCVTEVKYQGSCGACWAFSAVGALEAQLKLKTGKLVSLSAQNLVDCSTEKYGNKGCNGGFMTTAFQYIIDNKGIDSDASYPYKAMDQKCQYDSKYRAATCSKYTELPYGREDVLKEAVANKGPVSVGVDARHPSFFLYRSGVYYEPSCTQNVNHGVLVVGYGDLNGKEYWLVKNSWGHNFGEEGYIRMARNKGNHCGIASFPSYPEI

SMILES | IC50 [1] | IC50 [2] | IC50 [3] | IC50 [4] | IC50 [5] | concentration [6] | concentration [7] | Kp [8] | IC50 [9] | pKa [10] | also measured
CN1CCC(CCOc2ccc(-c3cc4c(ncn4C)c(C#N)n3)cc2C(F)(F)F)CC1 | 7.9 nM | 10 nM | > 10000 nM | > 10000 nM | > 10000 nM |  |  |  |  |  | 
Cc1noc(C)c1CN1CCC(CCOc2ccc(-c3cc4c(ncn4C)c(C#N)n3)cc2C(F)(F)F)CC1 | 3.3 nM | 12 nM | > 10000 nM | > 10000 nM | > 10000 nM | 19.6 µM | 3.4 µM | 5.8 | 288 nM | 7.9 | 
CN(C)C(=O)CN1CCC(CCOc2ccc(-c3cc4c(ncn4C)c(C#N)n3)cc2C(F)(F)F)CC1 |  | 22 nM | > 10000 nM | > 10000 nM | > 10000 nM | 11.7 µM | 1.03 µM | 11.4 | 407 nM | 7.5 | clearance [11]: 93.5 mL/min/kg; Vd [12]: 6.17 L/kg; bioavailability [13]: 8.93%; Cmax [14]: 296 ng/mL; bioavailability [15]: 62%; Vd [16]: 9.8 L/kg; Cmax [17]: 13.4 ng/mL; clearance [18]: 79.4 mL/min/kg
Cn1cnc2c(C#N)nc(-c3ccc(OCCC4CCN(S(C)(=O)=O)CC4)c(C(F)(F)F)c3)cc21 | 27 nM | 353 nM | > 10000 nM | > 10000 nM | > 10000 nM |  |  |  | 2340 nM |  | 
CCN1CCN(CCCOc2ccc(-c3cc4c(ncn4C)c(C#N)n3)cc2C(F)(F)F)CC1 |  |  | > 10000 nM | > 10000 nM | > 10000 nM | 4.57 µM | 0.09 µM | 51 |  |  | 
Cc1nnc(CN2CCC(CCOc3ccc(-c4cc5c(ncn5C)c(C#N)n4)cc3C(F)(F)F)CC2)o1 | 14.1 nM | 123 nM | > 10000 nM | > 10000 nM | > 10000 nM | 18.2 µM | 6.37 µM | 2.9 | 813 nM | 5.6 | 
CC(=O)N1CCC(CCOc2ccc(-c3cc4c(ncn4C)c(C#N)n3)cc2C(F)(F)F)CC1 | 13 nM | 235 nM | > 10000 nM | > 10000 nM | > 10000 nM |  |  |  | 1910 nM |  | 
Cc1noc(CN2CCC(CCOc3ccc(-c4cc5c(ncn5C)c(C#N)n4)cc3C(F)(F)F)CC2)n1 | 18.6 nM | 294 nM | > 10000 nM | > 10000 nM | > 10000 nM | 4.09 µM | 5.66 µM | 0.7 | 1150 nM | 5.3 | 
CN(C)CCCOc1ccc(-c2cc3c(ncn3C)c(C#N)n2)cc1C(F)(F)F |  |  | > 10000 nM | > 10000 nM | > 10000 nM |  |  |  |  |  | Kp at 4 h [19]: 26; concentration at 4 h [20]: 2.43 µM; concentration at 4 h [21]: 0.094 µM
Cn1cnc2c(C#N)nc(-c3ccc(OCCC4CCN(Cc5ncco5)CC4)c(C(F)(F)F)c3)cc21 | 7.9 nM | 39 nM | > 10000 nM | > 10000 nM | > 10000 nM | 12.5 µM | 6.61 µM | 1.9 | 708 nM | 6.3 | IC50 [22]: 1.6 nM; clearance [11]: 73.8 mL/min/kg; clearance [23]: 10 mL/min/kg; Cmax [24]: 234 ng/mL; Vd [12]: 1.48 L/kg; bioavailability [13]: 3.6%; Cmax [14]: 3160 ng/mL; bioavailability [15]: 112%; Vd [25]: 0.6 L/kg; Vd [16]: 2.43 L/kg; Cmax [17]: 9.64 ng/mL; clearance [18]: 13.9 mL/min/kg; bioavailability [26]: 9%
Cn1cnc2c(C#N)nc(-c3ccc(OCCC4CCNCC4)c(C(F)(F)F)c3)cc21 |  |  | > 10000 nM | > 10000 nM | > 10000 nM |  |  |  |  |  | Stability [27]: Stable; Stability [28]: Stable; Stability [29]: Stable
